Results as given in ChEMBL document CHEMBL1154040, “Synthesis and evaluation of novel F-18 labeled fluoroarylvaline derivatives: potential PET imaging agents for tumor detection” (Bioorg Med Chem Lett, 2009).

How the values were obtained:
[1] = test system: Blood; assay: Stability in tumor bearing KM mouse blood after 30 mins at 4 MBq, iv; assay type: ADME, tissue-based; conditions: 0.5 h
Summary of the method: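 Blood from tumor-bearing mice was collected after tracer injection and centrifuged at once for 5 min at 13,200 rpm. Supernatants from both centrifugation steps were combined, loaded onto a C18 Sep-Pak cartridge, washed with 2 ml water, then eluted.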

[2] = Ratio of drug level in S180 tumor to blood in KM mouse at 240 to 370 kBq, iv after 15mins; assay type: ADME, organism-based; conditions: tumour, 0.25 h
[3] = test system: Blood; assay: Biodistribution in S180 tumor-bearing KM mouse blood assessed per gram of tissue weight at 240 to 370 kBq, iv after 30 mins; assay type: ADME, organism-based; conditions: in vivo, 0.5 h
[4] = test system: Femur; assay: Biodistribution in S180 tumor-bearing KM mouse femur assessed per gram of tissue at 240 to 370 kBq, iv after 5 mins; assay type: ADME, organism-based; conditions: in vivo
Summary of the method: (§1)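 Female KM mice (20 ± 2 g) were used 14–18 days after inoculation of 5 × 10^6 S 180 tumor cells. The ¹⁸F tracer in saline was injected into the tail vein of awake mice. Mice were killed at 5, 15, 30, 60 or 120 min, and the femur was removed, weighed and gamma-counted. Results are background-corrected %ID/g, mean ± SD, n = 4.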

[5] = test system: Muscle tissue; assay: Biodistribution in S180 tumor-bearing KM mouse muscle assessed per gram of tissue at 240 to 370 kBq, iv after 30 mins; assay type: ADME, organism-based; conditions: in vivo, 0.5 h
[6] = test system: Brain; assay: Biodistribution in S180 tumor-bearing KM mouse brain assessed per gram of tissue at 240 to 370 kBq, iv after 30 mins; assay type: ADME, organism-based; conditions: in vivo, 0.5 h
[7] = test system: Muscle tissue; assay: Biodistribution in S180 tumor-bearing KM mouse muscle assessed per gram of tissue at 240 to 370 kBq, iv after 15 mins; assay type: ADME, organism-based; conditions: in vivo, 0.25 h
[8] = test system: Femur; assay: Biodistribution in S180 tumor-bearing KM mouse femur assessed per gram of tissue at 240 to 370 kBq, iv after 120 mins; assay type: ADME, organism-based; conditions: in vivo, 2 h; summary of the method: as §1
[9] = test system: Muscle tissue; assay: Biodistribution in S180 tumor-bearing KM mouse muscle assessed per gram of tissue at 240 to 370 kBq, iv after 120 mins; assay type: ADME, organism-based; conditions: in vivo, 2 h
[10] = Ratio of drug level in S180 tumor to brain KM mouse at 240 to 370 kBq, iv after 5 mins; assay type: ADME, organism-based; conditions: in vivo
[11] = test system: Brain; assay: Biodistribution in S180 tumor-bearing KM mouse brain assessed per gram of tissue at 240 to 370 kBq, iv after 60 mins; assay type: ADME, organism-based; conditions: in vivo, 1 h
[12] = Ratio of drug level in S180 tumor to brain KM mouse at 240 to 370 kBq, iv after 15 mins; assay type: ADME, organism-based; conditions: in vivo, 0.25 h
[13] = test system: Blood; assay: Biodistribution in S180 tumor-bearing KM mouse blood assessed per gram of tissue weight at 240 to 370 kBq, iv after 60 mins; assay type: ADME, organism-based; conditions: in vivo, 1 h
[14] = test system: Heart; assay: Biodistribution in S180 tumor-bearing KM mouse heart assessed per gram of tissue weight at 240 to 370 kBq, iv after 30 mins; assay type: ADME, organism-based; conditions: in vivo, 0.5 h
[15] = Ratio of drug level in S180 tumor to blood in KM mouse at 240 to 370 kBq, iv after 5mins; assay type: ADME, organism-based; conditions: tumour
[16] = test system: Femur; assay: Biodistribution in S180 tumor-bearing KM mouse femur assessed per gram of tissue at 240 to 370 kBq, iv after 30 mins; assay type: ADME, organism-based; conditions: in vivo, 0.5 h; summary of the method: as §1
[17] = test system: Femur; assay: Biodistribution in S180 tumor-bearing KM mouse femur assessed per gram of tissue at 240 to 370 kBq, iv after 60 mins; assay type: ADME, organism-based; conditions: in vivo, 1 h; summary of the method: as §1
[18] = test system: Liver; assay: Biodistribution in S180 tumor-bearing KM mouse liver assessed per gram of tissue weight at 240 to 370 kBq, iv after 5 mins; assay type: ADME, organism-based; conditions: in vivo
[19] = Ratio of drug level in S180 tumor to blood in KM mouse at 240 to 370 kBq, iv after 30mins; assay type: ADME, organism-based; conditions: tumour, 0.5 h
[20] = test system: Spleen; assay: Biodistribution in S180 tumor-bearing KM mouse spleen assessed per gram of tissue at 240 to 370 kBq, iv after 120 mins; assay type: ADME, organism-based; conditions: in vivo, 2 h
[21] = Ratio of drug level in S180 tumor to blood in KM mouse at 240 to 370 kBq, iv after 120 mins; assay type: ADME, organism-based; conditions: tumour, 2 h
[22] = test system: Femur; assay: Biodistribution in S180 tumor-bearing KM mouse femur assessed per gram of tissue at 240 to 370 kBq, iv after 15 mins; assay type: ADME, organism-based; conditions: in vivo, 0.25 h; summary of the method: as §1
[23] = Ratio of drug level in S180 tumor to muscleKM mouse at 240 to 370 kBq, iv after 120 mins; assay type: ADME, organism-based, KM; conditions: in vivo, 2 h

| Stability [1] | tumor/blood ratio [2] | Drug uptake [3] [%ID] | Drug uptake [4] [%ID] | Drug uptake [5] [%ID] | Drug uptake [6] [%ID] | Drug uptake [7] [%ID] | Drug uptake [8] [%ID] | Drug uptake [9] [%ID] | tumor/brain ratio [10] | Drug uptake [11] [%ID] | tumor/brain ratio [12] | Drug uptake [13] [%ID] | Drug uptake [14] [%ID] | tumor/blood ratio [15] | Drug uptake [16] [%ID] | Drug uptake [18] [%ID] | Drug uptake [20] [%ID] | tumor/blood ratio [21] | tumor/muscle ratio [23] | SMILES | also measured |
| --- | --- | --- | --- | --- | --- | --- | --- | --- | --- | --- | --- | --- | --- | --- | --- | --- | --- | --- | --- | --- | --- |
| Stable | 0.72 | 0.24 | 3.61 | 0.21 | 0.04 | 0.47 | 2.15 | 0.12 | 9.38 | 0.03 | 10.4 | 0.15 | 0.29 | 0.56 | 3.38 | 6.54 | 0.16 | 1.3 | 0.66 | CC(C)[C@H](NC(=O)c1ccc([N+](=O)[O-])cc1[18F])C(=O)O | Drug uptake [17]: 2.47 %ID; tumor/blood ratio [19]: 2.32; Drug uptake [22]: 4.02 %ID |
| – | 3.42 | 0.16 | – | 1.07 | 3.07 | 1.14 | – | 0.78 | 0.53 | 2.11 | 0.59 | 0.11 | 2.69 | 1.17 | – | 1.35 | 0.78 | 15.8 | 2.2 | OC[C@H]1O[C@@H](O)[C@H]([18F])[C@@H](O)[C@@H]1O [FLUDEOXYGLUCOSE-F18] | – |
| Stable | 0.94 | 0.68 | 1.6 | 0.82 | 0.28 | 1.39 | 2.01 | 0.58 | 2.79 | 0.17 | 3.42 | 0.28 | 0.4 | 0.9 | 2.11 | 15.9 | 0.05 | 1.67 | 0.54 | COC(=O)[C@@H](NC(=O)c1ccc([N+](=O)[O-])cc1[18F])C(C)C | Drug uptake [17]: 2.09 %ID; tumor/blood ratio [19]: 2.91; Drug uptake [22]: 2.23 %ID |
